Source: ChEMBL document CHEMBL1122758, “Studies of the mode of action of antitumor triazenes and triazines. 6. 1-Aryl-3-(hydroxymethyl)-3-methyltriazenes: synthesis, chemistry, and antitumor properties” (J Med Chem, 1984)
Values belong to the molecule of their own block, whether it stands above or below them.

Columns and labels:
[1] = In vitro biological stability and half-life was measured in phosphate buffer at a pH 7.5 of at 25 degree Centigrade; assay type: physicochemical
Outline: (§1)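 Decomposition was tracked by UV spectroscopy as the fall in absorbance over time at the compound's λmax. Half-life came from the slope of a log plot of extent of decomposition against time, assuming first-order kinetics. Line 4 used Earl's buffer (NaCl, NaHCO3, glucose, KCl, NaH2PO4, HCl to pH 7.4). Lines 5-11 used Sorensen's phosphate buffer, with KH2PO4 and Na2HPO4 mixed to the stated pH.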

[2] = In vitro biological stability and half-life was measured in phosphate buffer at a pH of 7.4 at 37 degree Centigrade; assay type: physicochemical; conditions: pH 7.4; outline: as §1
[3] = In vitro biological stability and half-life was measured in phosphate buffer at a pH of 7.5 at 25 degree Centigrade; assay type: physicochemical; conditions: pH 7.5; outline: as §1
[4] = test system: Mus musculus; assay: Compound was evaluated in vivo for antitumor activity against TLX5S Lymphoma implanted mice and percentage increase in life span (%ILS(T/C)) was reported at a optimal dose of 20 mg/Kg; assay type: functional
[5] = test system: Mus musculus; assay: Compound was evaluated in vivo for antitumor activity against TLX5R Lymphoma implanted mice and percentage increase in life span (%ILS(T/C)) was reported at a optimal dose of 5 mg/Kg five times daily
[6] = test system: Mus musculus; assay: Compound was evaluated in vivo for antitumor activity against TLX5R Lymphoma implanted mice and percentage increase in life span (%ILS(T/C)) was reported at a optimal dose of 20 mg/Kg five times daily.; assay type: functional
[7] = In vitro biological stability and half-life was measured in Earl's buffer at a pH 7.4 of at 37 degree Centigrade; assay type: physicochemical; outline: as §1
[8] = In vitro biological stability and half-life was measured by HPLC in Earl's buffer at a pH of 7.4 at 37 degree Centigrade; assay type: physicochemical; conditions: pH 7.4
Outline: (§2)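 Triazene incubated at 100 µg mL-1 in closed containers at 37 °C in pH 7.4 buffer: Earl's (NaCl, NaHCO3, glucose, KCl, NaH2PO4, HCl-adjusted) for line 1; 0.01 M Tris, HCl-adjusted, for line 2; Sorensen's KH2PO4/Na2HPO4 phosphate for line 3. Remaining triazene was followed by HPLC with 30% aqueous acetonitrile plus 0.1% diethylamine at 2 mL/min, and UV detection at the compound's λmax.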

[9] = In vitro biological stability and half-life was measured by HPLC in phosphate buffer at a pH of 7.4 at 37 degree Centigrade; assay type: physicochemical; conditions: pH 7.4; outline: as §2
[10] = In vitro biological stability and half-life was measured by HPLC in TRIS buffer at a pH of 7.4 at 37 degree Centigrade; assay type: physicochemical; conditions: pH 7.4; outline: as §2
[11] = In vitro biological stability and half-life was measured in phosphate buffer at a pH of 4.5 at 37 degree Centigrade; assay type: physicochemical; conditions: pH 4.5; outline: as §1
[12] = In vitro biological stability and half-life was measured in phosphate buffer at a pH of 5.2 at 37 degree Centigrade; assay type: physicochemical; conditions: pH 5.2; outline: as §1
[13] = In vitro biological stability and half-life was measured in phosphate buffer at a pH of 2.5 at 37 degree Centigrade; assay type: physicochemical; conditions: pH 2.5; outline: as §1
[14] = In vitro biological stability and half-life was measured in phosphate buffer at a pH of 3.5 at 37 degree Centigrade; assay type: physicochemical; conditions: pH 3.5; outline: as §1

- half-life [1]: 7 min
SMILES: CCN(CO)N=Nc1ccc(C(=O)OC)cc1

SMILES: COC(=O)c1ccc(/N=N/N(C)CO)cc1
- half-life [2]: 12.6 min
- half-life [3]: 22 min
- ILS (T/C) [4]: 120%
- ILS (T/C) [5]: 0%

- half-life [2]: 3.5 min
SMILES: C/N=N/Nc1ccccc1

SMILES: CC(=O)c1ccc(/N=N/N(C)CO)cc1
- half-life [2]: 14.5 min
- ILS (T/C) [4]: 72%

SMILES: CN(CO)/N=N/c1ccc(C#N)cc1
- ILS (T/C) [4]: 54%

SMILES: CN/N=N/c1ccc(C(=O)OC)cc1
- half-life [2]: 12.1 min
- half-life [3]: 35 min
- ILS (T/C) [6]: 4%
- ILS (T/C) [4]: 87%

- half-life [1]: 9 min
SMILES: CCN=NNc1ccc(C(=O)OC)cc1

SMILES: CN(CO)/N=N/c1ccc(C(N)=O)cc1
- ILS (T/C) [4]: 62%

- half-life [7]: 99 min
SMILES: CN=NNc1ccc(C#N)cc1

- half-life [8]: 66.6 min
- half-life [9]: 15.1 min
- half-life [10]: 36.2 min
- half-life [2]: 13.8 min
SMILES: CN=NNc1ccc(C(C)=O)cc1

SMILES: CC(=O)c1ccc(/N=N/N(C)C)cc1
- half-life [11]: 108 min
- half-life [12]: > 1440 min
- half-life [13]: 1.23 min
- half-life [14]: 11.8 min
- half-life [2]: > 1440 min
- ILS (T/C) [6]: 0%
- ILS (T/C) [4]: 65%

- half-life [7]: 18.3 min
SMILES: CCN=NNc1ccc(C#N)cc1

- half-life [8]: 15.1 min
SMILES: CCN=NNc1ccc(C(C)=O)cc1

SMILES: COC(=O)c1ccc(/N=N/N(C)C)cc1
- half-life [3]: > 1440 min
- ILS (T/C) [6]: 0%
- ILS (T/C) [4]: 58%

SMILES: COC(=O)c1ccc(/N=N/N(C)COC(=O)c2ccccc2)cc1
- half-life [3]: 26.5 min
- ILS (T/C) [4]: 31%

SMILES: CCN(CO)/N=N/c1ccc(C#N)cc1
- ILS (T/C) [4]: 0%
